In ChEMBL document CHEMBL2163282, “Discovery and characterization of AZD9272 and AZD6538-Two novel mGluR5 negative allosteric modulators selected for clinical development” (Bioorg Med Chem Lett, 2012):

Assays:
[1] = Tmax in Sprague-Dawley rat at 3 umol/kg, po; type: ADME, organism-based; details: in vivo
Outline: (§1)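 Male rats (n = 3) received a single oral dose of 3 µmol/kg. Vehicle was Polyvidon K30 1.7 mg/ml, sodium lauryl sulphate 0.34 mg/ml and glycerin 25.0 mg/ml in water. Plasma levels were measured by liquid–liquid extraction and reversed-phase LC-MS/MS (APCI or ESI).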

[2] = target: Metabotropic glutamate receptor 8 (Homo sapiens) (UniProt O00222); assay: Agonist activity at mGluR8 assessed as effect on intracellular Ca2+ level up to 30 uM by cell based FLIPR assay; type: functional
Outline: (§2)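 Each of the seven other mGluR subtypes was tested at concentrations up to 30 µM. Agonist, antagonist and positive allosteric modulator modes were each assessed. Read-out was the change in intracellular Ca2+ on FLIPR.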

[3] = AUC (0 to 8 hrs) in Sprague-Dawley rat at 3 umol/kg, po; type: ADME, organism-based; parameters: time < 8 hr, dose 3 umol/kg, route oral; details: plasma; outline: as §1
[4] = target: Metabotropic glutamate receptor 1 (Homo sapiens) (UniProt Q13255); assay: Antagonist activity at mGluR1 assessed as effect on intracellular Ca2+ level up to 30 uM by cell based FLIPR assay; type: functional; outline: as §2
[5] = target: T1, Metabotropic glutamate receptor 5 (Homo sapiens, UniProt P41594); assay: Negative allosteric modulation of human recombinant mGluR5 expressed in HEK293 cells expressing GLAST assessed as inhibition of DHPG-induced intracellular Ca2+ level after 30 mins by FLIPR assay
[6] = target: Metabotropic glutamate receptor 6 (Homo sapiens) (UniProt O15303); assay: Agonist activity at mGluR6 assessed as effect on intracellular Ca2+ level up to 30 uM by cell based FLIPR assay; type: functional; outline: as §2
[7] = target: Metabotropic glutamate receptor 5 (Rattus norvegicus, UniProt P31424); assay: Displacement of [3H]AZD9272 from mGluR5 in Sprague-Dawley rat striatum by autoradiographic analysis
Outline: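 Sections were cut from rat striatum (plates 13–16, 2 rats). They were incubated with 3 nM [3H]AZD9272 plus increasing concentrations of competitor. Nonspecific binding was defined with 10 µM MPEP. Bound label was read by autoradiography (mean, SD, n = 2).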

[8] = target: T1, Metabotropic glutamate receptor 5; assay: Displacement of [3H]MPEP from human mGluR5 expressed in HEK293 cell membranes expressing GLAST after 1 hr by scintillation counter
[9] = target: Metabotropic glutamate receptor 3 (Homo sapiens) (UniProt Q14832); assay: Agonist activity at mGluR3 assessed as effect on intracellular Ca2+ level up to 30 uM by cell based FLIPR assay; type: functional; outline: as §2
[10] = target: Metabotropic glutamate receptor 2 (Homo sapiens) (UniProt Q14416); assay: Positive allosteric modulation of mGluR2 assessed as effect on intracellular Ca2+ level up to 30 uM by cell based FLIPR assay; type: functional; outline: as §2
[11] = target: Metabotropic glutamate receptor 1 (Homo sapiens) (UniProt Q13255); assay: Positive allosteric modulation of mGluR1 assessed as effect on intracellular Ca2+ level up to 30 uM by cell based FLIPR assay; type: functional; outline: as §2
[12] = Plasma protein binding in Sprague-Dawley rat after 6 hrs by equilibrium dialysis method; type: ADME, cell-free; details: read-out: PPB (converted)
[13] = target: T1, Metabotropic glutamate receptor 5; assay: Displacement of [3H]AZD9272 from human mGluR5 expressed in HEK293 cell membranes expressing GLAST after 1 hr by scintillation counter
[14] = Volume of distribution at steady state in Sprague-Dawley rat at 3 umol/kg, iv; type: ADME, organism-based; details: in vivo, read-out: Vdss
Outline: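 Male rats (n = 3) received a single intravenous dose of 3 µmol/kg. Vehicle was 40% w/w dimethylacetamide/40% w/w PEG 400/20% w/w water. Plasma drug was measured after liquid–liquid extraction by reversed-phase LC with APCI or ESI tandem MS.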

[15] = target: Metabotropic glutamate receptor 6 (Homo sapiens) (UniProt O15303); assay: Positive allosteric modulation of mGluR6 assessed as effect on intracellular Ca2+ level up to 30 uM by cell based FLIPR assay; type: functional; outline: as §2
[16] = target: Metabotropic glutamate receptor 7 (Homo sapiens) (UniProt Q14831); assay: Positive allosteric modulation of mGluR7 assessed as effect on intracellular Ca2+ level up to 30 uM by cell based FLIPR assay; type: functional; outline: as §2
[17] = AUC in Sprague-Dawley rat at 3 umol/kg, po; type: ADME, organism-based; details: plasma; outline: as §1
[18] = target: T1, Metabotropic glutamate receptor 5; details: HEK293, tested as the 3H-labelled form
[19] = target: T1, Metabotropic glutamate receptor 5; assay: Binding affinity to human mGluR5 expressed in HEK293 cell membranes expressing GLAST assessed as per mg of protein after 1 hr by scintillation counter in absence of MPEP; details: tested as the 3H-labelled form
Outline: (§3)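 [3H]AZD9272 equilibrium saturation binding on membranes from human mGluR5-GHEK cells (HEK293 stably expressing glutamate/aspartate transporter), run without MPEP or with 10 or 20 nM MPEP; filtration termination; Kd and Bmax (pmol/mg protein) derived per assay, three separate assays.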

[20] = target: T1, Metabotropic glutamate receptor 5; assay: Binding affinity to human mGluR5 expressed in HEK293 cell membranes expressing GLAST assessed as per mg of protein after 1 hr by scintillation counter in presence of 20 nM MPEP; details: tested as the 3H-labelled form; outline: as §3
[21] = target: T1, Metabotropic glutamate receptor 5; details: HEK293, tested as the 3H-labelled form; remark: listed apart in the source
[22] = target: T1, Metabotropic glutamate receptor 5; assay: Binding affinity to human mGluR5 expressed in HEK293 cell membranes expressing GLAST assessed as per mg of protein after 1 hr by scintillation counter; details: tested as the 3H-labelled form
[23] = target: Metabotropic glutamate receptor 5 (Rattus norvegicus) (UniProt P31424); assay: Binding affinity to mGluR5 in Sprague-Dawley rat striatum assessed per mg of protein after 60 mins by autoradiographic analysis; details: tested as the 3H-labelled form
[24] = target: T1, Metabotropic glutamate receptor 5; assay: Binding affinity to human mGluR5 expressed in HEK293 cell membranes expressing GLAST assessed as per mg of protein after 1 hr by scintillation counter in presence of 10 nM MPEP; details: tested as the 3H-labelled form; outline: as §3

Metabotropic glutamate receptor 6 (Homo sapiens), sequence (O15303 whole entry): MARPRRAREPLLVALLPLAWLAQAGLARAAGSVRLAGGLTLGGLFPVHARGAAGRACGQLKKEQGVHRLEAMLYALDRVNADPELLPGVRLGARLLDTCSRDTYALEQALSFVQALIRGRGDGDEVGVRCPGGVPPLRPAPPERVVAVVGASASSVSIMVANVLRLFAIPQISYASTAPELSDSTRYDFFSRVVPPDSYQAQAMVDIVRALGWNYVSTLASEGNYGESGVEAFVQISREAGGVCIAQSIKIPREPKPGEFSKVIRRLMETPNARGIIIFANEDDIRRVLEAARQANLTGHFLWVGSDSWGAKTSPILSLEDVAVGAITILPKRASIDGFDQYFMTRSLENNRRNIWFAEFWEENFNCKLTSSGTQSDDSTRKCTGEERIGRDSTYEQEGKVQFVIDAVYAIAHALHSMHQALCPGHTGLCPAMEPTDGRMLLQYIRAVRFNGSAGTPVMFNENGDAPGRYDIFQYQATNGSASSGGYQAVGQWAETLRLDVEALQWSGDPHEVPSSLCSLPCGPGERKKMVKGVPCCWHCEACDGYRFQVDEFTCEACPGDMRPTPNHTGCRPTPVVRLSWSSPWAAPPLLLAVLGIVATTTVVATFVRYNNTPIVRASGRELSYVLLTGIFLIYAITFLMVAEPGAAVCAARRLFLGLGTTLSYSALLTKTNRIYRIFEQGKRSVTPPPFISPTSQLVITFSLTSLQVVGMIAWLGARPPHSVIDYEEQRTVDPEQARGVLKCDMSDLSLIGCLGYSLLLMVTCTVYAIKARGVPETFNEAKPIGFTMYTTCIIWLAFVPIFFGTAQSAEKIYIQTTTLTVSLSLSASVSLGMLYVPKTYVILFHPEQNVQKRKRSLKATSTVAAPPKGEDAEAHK
Metabotropic glutamate receptor 1 (Homo sapiens), sequence (Q13255 19-1194 limits assumed): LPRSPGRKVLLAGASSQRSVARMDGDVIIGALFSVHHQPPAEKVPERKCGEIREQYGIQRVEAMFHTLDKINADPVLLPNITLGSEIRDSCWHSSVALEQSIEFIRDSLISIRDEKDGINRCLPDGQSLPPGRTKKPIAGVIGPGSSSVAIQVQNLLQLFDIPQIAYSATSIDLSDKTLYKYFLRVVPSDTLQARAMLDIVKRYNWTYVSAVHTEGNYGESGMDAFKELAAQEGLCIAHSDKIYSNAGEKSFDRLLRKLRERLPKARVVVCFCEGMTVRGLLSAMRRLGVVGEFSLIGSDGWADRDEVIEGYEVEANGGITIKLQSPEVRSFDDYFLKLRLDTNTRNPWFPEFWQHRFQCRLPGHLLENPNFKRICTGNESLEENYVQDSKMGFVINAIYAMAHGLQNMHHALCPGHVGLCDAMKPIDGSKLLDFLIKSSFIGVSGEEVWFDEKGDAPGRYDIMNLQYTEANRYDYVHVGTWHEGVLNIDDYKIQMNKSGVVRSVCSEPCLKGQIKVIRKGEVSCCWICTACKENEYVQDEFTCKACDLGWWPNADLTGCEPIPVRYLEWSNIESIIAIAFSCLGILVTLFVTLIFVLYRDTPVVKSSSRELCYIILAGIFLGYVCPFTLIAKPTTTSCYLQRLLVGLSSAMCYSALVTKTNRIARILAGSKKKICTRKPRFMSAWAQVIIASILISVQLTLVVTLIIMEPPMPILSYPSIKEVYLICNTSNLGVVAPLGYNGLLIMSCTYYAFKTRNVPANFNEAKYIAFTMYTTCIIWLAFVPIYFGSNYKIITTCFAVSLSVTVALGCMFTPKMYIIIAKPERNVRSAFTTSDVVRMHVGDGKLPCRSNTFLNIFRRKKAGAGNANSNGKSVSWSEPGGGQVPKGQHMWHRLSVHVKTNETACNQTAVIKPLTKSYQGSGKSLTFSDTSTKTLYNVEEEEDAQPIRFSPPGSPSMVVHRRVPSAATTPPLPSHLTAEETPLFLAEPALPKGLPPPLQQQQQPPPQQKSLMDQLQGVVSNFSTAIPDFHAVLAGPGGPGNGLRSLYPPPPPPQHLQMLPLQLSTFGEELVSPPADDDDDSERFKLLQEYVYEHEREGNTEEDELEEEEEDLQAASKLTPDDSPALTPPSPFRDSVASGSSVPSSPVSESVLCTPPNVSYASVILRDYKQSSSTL
Metabotropic glutamate receptor 7 (Homo sapiens), sequence (Q14831 whole entry): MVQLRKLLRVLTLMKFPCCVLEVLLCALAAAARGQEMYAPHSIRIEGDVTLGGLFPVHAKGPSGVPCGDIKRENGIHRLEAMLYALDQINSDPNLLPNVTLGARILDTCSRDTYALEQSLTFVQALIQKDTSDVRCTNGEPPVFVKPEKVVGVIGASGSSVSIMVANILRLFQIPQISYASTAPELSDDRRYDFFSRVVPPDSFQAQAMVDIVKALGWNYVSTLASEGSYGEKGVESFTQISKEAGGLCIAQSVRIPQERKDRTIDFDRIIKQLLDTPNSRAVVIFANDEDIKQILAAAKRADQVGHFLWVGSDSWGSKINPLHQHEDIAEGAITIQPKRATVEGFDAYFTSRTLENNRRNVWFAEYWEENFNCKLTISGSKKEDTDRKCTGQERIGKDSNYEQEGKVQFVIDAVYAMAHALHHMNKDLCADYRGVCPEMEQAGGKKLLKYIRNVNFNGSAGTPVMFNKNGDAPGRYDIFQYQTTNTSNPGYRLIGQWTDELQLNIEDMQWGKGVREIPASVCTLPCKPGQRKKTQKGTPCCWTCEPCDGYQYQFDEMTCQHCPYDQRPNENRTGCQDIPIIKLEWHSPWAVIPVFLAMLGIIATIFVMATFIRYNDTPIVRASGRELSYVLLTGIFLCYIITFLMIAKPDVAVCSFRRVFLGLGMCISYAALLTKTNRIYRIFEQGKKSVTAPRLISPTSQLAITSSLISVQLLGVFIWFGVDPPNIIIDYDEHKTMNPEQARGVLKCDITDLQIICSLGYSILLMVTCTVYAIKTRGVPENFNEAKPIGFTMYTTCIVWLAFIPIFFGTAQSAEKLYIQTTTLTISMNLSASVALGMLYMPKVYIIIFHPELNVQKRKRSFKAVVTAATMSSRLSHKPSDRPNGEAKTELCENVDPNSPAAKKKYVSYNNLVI
Metabotropic glutamate receptor 3 (Homo sapiens), sequence (Q14832 23-879 limits assumed): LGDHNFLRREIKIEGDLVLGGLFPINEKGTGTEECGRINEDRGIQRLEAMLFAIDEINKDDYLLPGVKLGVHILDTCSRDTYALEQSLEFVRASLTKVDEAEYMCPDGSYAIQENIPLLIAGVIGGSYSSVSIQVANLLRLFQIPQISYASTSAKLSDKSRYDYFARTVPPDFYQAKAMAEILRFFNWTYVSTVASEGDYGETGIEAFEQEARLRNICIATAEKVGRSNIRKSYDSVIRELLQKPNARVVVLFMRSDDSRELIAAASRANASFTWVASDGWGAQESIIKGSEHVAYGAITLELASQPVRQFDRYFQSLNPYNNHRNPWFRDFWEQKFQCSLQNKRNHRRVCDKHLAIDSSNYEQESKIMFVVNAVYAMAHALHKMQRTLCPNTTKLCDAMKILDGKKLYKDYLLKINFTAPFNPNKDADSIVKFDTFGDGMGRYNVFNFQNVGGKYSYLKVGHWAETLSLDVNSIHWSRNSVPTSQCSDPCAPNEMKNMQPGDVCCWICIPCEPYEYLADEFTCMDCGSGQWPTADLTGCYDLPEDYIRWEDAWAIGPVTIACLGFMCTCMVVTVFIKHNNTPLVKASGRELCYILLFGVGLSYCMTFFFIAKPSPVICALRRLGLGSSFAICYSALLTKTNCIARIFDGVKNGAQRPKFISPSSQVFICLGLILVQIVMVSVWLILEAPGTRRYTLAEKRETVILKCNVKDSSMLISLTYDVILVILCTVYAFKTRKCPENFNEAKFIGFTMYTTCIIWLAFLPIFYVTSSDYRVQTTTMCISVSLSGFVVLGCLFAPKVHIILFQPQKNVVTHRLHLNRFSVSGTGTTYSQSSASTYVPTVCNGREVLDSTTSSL
Metabotropic glutamate receptor 2 (Homo sapiens), sequence (Q14416 19-872 limits assumed): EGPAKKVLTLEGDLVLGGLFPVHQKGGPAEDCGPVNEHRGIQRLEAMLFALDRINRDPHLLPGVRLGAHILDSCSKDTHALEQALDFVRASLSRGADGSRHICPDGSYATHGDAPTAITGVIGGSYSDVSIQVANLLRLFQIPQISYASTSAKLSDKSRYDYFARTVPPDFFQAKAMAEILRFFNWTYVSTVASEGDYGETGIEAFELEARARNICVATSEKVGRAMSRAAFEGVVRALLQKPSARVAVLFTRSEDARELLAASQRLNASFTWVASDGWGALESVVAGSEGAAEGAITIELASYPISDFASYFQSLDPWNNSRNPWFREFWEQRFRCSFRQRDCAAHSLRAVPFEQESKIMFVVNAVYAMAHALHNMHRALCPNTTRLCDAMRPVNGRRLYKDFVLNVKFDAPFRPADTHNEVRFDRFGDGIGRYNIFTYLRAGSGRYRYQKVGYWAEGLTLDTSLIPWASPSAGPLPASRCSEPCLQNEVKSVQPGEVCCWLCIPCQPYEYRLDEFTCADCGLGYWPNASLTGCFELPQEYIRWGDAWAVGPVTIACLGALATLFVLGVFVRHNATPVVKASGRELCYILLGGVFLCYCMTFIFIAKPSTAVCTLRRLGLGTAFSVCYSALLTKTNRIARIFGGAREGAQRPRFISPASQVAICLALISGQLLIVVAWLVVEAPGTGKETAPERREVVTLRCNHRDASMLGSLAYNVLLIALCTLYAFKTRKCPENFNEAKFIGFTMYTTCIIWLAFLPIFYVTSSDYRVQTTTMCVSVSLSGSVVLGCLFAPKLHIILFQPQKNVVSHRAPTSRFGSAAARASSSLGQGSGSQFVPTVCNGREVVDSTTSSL

Tmax [1] [h]	Activity [2] [%]	inhibition [4] [%]	inhibition [5]	Activity [6] [%]	Activity [9] [%]	Activity [10] [%]	Activity [11] [%]	fraction unbound at 6 h [12]	Vd [14] [L/kg]	Activity [15] [%]	Activity [16] [%]	SMILES	also measured
3	< 50	< 50	Dose-dependent effect	< 50	< 50	< 50	< 50	0.23	2	< 50	< 50	N#Cc1ccc(-c2noc(-c3cc(F)cc(C#N)c3)n2)nc1	AUC(0-t) at 8 h [3]: 3.6 µM·h; IC50 [7]: 14.5 nM; Ki [8]: 28 nM; Ki [13]: 17.9 nM
4	< 50	< 50	Dose-dependent effect	< 50	< 50	< 50	< 50	0.2	1.6	< 50	< 50	N#Cc1cc(F)cc(-c2nc(-c3ccc(F)cn3)no2)c1	AUC [17]: 5.4 µM·h; T1/2 [18]: 7.85 min; Bmax [19]: 5.3 pmol; Bmax [20]: 5 pmol; T1/2 [21]: 3.45 min; Bmax [22]: 4.4 pmol; Bmax [23]: 1550 fmol/mg; Bmax [24]: 5.1 pmol
